Data as given in ChEMBL document CHEMBL3627639, “Structure-activity relationships of amide-phosphonate derivatives as inhibitors of the human soluble epoxide hydrolase” (Bioorg Med Chem, 2015).
In brackets after ≈: the same amount, converted by molar mass.

Assays:
[1] = target: T1, Bifunctional epoxide hydrolase 2 (Homo sapiens, UniProt P34913); assay: Inhibition of recombinant human sEH expressed in baculovirus infected insect Sf9 cells using CMNPC as substrate assessed as 6-methoxy-2-naphthadehyde level after 10 mins by fluorescence assay
T1 sequence (P34913 whole entry): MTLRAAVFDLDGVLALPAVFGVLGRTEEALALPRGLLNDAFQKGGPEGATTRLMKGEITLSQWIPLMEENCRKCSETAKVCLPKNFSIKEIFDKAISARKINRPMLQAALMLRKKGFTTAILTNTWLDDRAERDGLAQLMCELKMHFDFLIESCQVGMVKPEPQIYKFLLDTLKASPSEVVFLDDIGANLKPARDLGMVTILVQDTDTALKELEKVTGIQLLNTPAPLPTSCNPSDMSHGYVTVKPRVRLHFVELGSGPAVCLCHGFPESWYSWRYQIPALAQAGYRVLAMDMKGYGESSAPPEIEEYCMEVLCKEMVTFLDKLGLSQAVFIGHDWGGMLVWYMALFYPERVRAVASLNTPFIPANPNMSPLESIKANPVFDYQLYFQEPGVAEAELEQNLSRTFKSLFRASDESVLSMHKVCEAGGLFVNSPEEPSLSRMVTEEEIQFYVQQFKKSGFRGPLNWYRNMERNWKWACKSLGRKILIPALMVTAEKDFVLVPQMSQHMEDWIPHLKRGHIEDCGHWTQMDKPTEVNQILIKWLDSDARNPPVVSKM
Outline: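 Recombinant human sEH (6xHis-tagged, expressed in Sf9 cells, tag removed with TEV protease, purified by metal affinity then anion exchange; 1 nM) preincubated with compound in DMSO for 10 min in 25 mM Bis–Tris/HCl pH 7.0 at 30 °C. CMNPC substrate added (5 µM). 6-Methoxy-2-naphthaldehyde read at ex 330/em 465 nm over 10 min. IC50 by regression of ≥5 points; mean of three runs.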

[2] = Aqueous solubility of the compound in sodium phosphate buffer at pH 7.4 at 25 +/- 1.5 degC by light scattering method; type: physicochemical
Outline: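 Compound stock in DMSO added at varied concentrations to 0.1 M sodium phosphate pH 7.4, final DMSO:buffer 5:95 (v/v). Turbidity read as OD at 650 nm at 25 ± 1.5 °C. Signal-to-noise ≥2 counted as insoluble. Mean of three separate measurements.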

Row | Compound | IC50 [1] [nM] | solubility kinetic [2] [µM]
1 | CCOP(=O)(OCC)C(Nc1ccc(CCNC(=O)C23CC4CC(CC(C4)C2)C3)cc1)C(C)(C)C (stereo not given) | 8.2 | –
2 | CC(C)(C)C(Nc1ccc(CNC(=O)C23CC4CC(CC(C4)C2)C3)cc1)P(=O)(OCc1ccccc1)OCc1ccccc1 (stereo not given) | 42 | –
3 | CCCCOP(=O)(OCCCC)C(Nc1ccc(CNC(=O)C23CC4CC(CC(C4)C2)C3)cc1)C(C)(C)C (stereo not given) | 26 | –
4 | CC(C)OP(=O)(OC(C)C)C(Nc1ccc(CNC(=O)C23CC4CC(CC(C4)C2)C3)cc1)C(C)(C)C (stereo not given) | 6.7 | –
5 | CCOP(=O)(OCC)C(Nc1ccc(CNC(=O)C2CCc3ccccc3C2)cc1)C(C)(C)C (stereo not given) | 3 | –
6 | CCOP(=O)(OCC)C(Nc1ccc(CNC(=O)C23CC4CC(CC(C4)C2)C3)cc1)c1ccccc1 (stereo not given) | 45 | –
7 | CCOP(=O)(OCC)C(Nc1ccc(CNC(=O)C23CC4CC(CC(C4)C2)C3)cc1)C(=O)c1ccccc1 (stereo not given) | 69 | –
8 | CC(C)COP(=O)(OCC(C)C)C(Nc1ccc(CNC(=O)NC23CC4CC(CC(C4)C2)C3)cc1)C(C)(C)C (stereo not given) | 1.8 | –
9 | CCOP(=O)(OCC)C(Nc1ccc(CCC(=O)NC23CC4CC(CC(C4)C2)C3)cc1)C(C)(C)C (stereo not given) | 43 | –
10 | CCOP(=O)(OCC)C(Nc1ccc(COC(=O)C23CC4CC(CC(C4)C2)C3)cc1)C(C)(C)C (stereo not given) | > 1000 | –
11 | CC(C)COP(=O)(OCC(C)C)C(Nc1ccc(CNC(=O)C23CC4CC(CC(C4)C2)C3)cc1)C(C)(C)C (stereo not given) | 16 | –
12 | CCOP(=O)(OCC)C(Nc1ccc(CNC(=O)C23CC4CC(CC(C4)C2)C3)cc1)c1ccc(C)cc1 (stereo not given) | 130 | –
13 | CC(C)(C)C(Nc1ccc(CNC(=O)NC23CC4CC(CC(C4)C2)C3)cc1)P(=O)(OCc1ccccc1)OCc1ccccc1 (stereo not given) | 2.6 | –
14 | CCOP(=O)(OCC)C(Nc1ccc(CNC(=O)c2ccc(OC(F)(F)F)cc2)cc1)C(C)(C)C (stereo not given) | 24 | –
15 | CC(C)(C)C(Nc1ccc(CNC(=O)C23CC4CC(CC(C4)C2)C3)cc1)P(=O)(OCC(F)(F)F)OCC(F)(F)F (stereo not given) | 30 | –
16 | CCCCOP(=O)(OCCCC)C(Nc1ccc(CNC(=O)NC23CC4CC(CC(C4)C2)C3)cc1)C(C)(C)C (stereo not given) | 3 | –
17 | CCOP(=O)(OCC)C(CC(C)(C)C)Nc1ccc(CNC(=O)C23CC4CC(CC(C4)C2)C3)cc1 (stereo not given) | 41 | –
18 | CCOP(=O)(OCC)C(Nc1ccc(CNC(=O)C23CC4CC(CC(C4)C2)C3)cc1)C(C)(C)C (stereo not given) | 5.1 | 125 (≈ 61.3 µg/mL)

Row | Compound | IC50 [1] [nM] | solubility kinetic [2] [µM]
19 | CCOP(=O)(OCC)C(Nc1ccc(CNC(=O)C23CC4CC(CC(C4)C2)C3)cc1)c1ccc(C(C)(C)C)cc1 (stereo not given) | 192 | –
20 | CCOP(=O)(OCC)C(Nc1ccc(CNC(=O)C23CC4CC(CC(C4)C2)C3)cc1)c1ccc(F)cc1 (stereo not given) | 120 | –
21 | CCOP(=O)(OCC)C(Nc1ccc(CNC(=O)C23CC4CC(CC(C4)C2)C3)cc1)C1CCCCC1 (stereo not given) | 46 | –
22 | CCOP(=O)(OCC)C(Nc1ccc(CNC(=O)C2CCCCC2)cc1)C(C)(C)C (stereo not given) | 23 | –
23 | CC(C)(C)C(Nc1ccc(CNC(=O)NC23CC4CC(CC(C4)C2)C3)cc1)P(=O)(OCC(F)(F)F)OCC(F)(F)F (stereo not given) | 3.8 | –
24 | CCOP(=O)(OCC)C(Nc1ccc(CNC(=O)c2ccc3cc(O)ccc3c2)cc1)C(C)(C)C (stereo not given) | 17 | –
25 | CCOP(=O)(OCC)C(Nc1ccc(CNC(=O)C23CC4CC(CC(C4)C2)C3)cc1)c1ccncc1 (stereo not given) | 185 | –
26 | CCOP(=O)(OCC)C(Nc1ccc(CNC(=O)C23CC4CC(CC(C4)C2)C3)cc1)c1ccc2ccccc2c1 (stereo not given) | 186 | –
27 | CCOP(=O)(OCC)C(Nc1ccc(CNC(=O)C23CC4CC(CC(C4)C2)C3)cc1)c1ccc(OC)cc1 (stereo not given) | 199 | –
28 | CCOP(=O)(OCC)C(Nc1ccc(CNC(=O)C23CC4CC(CC(C4)C2)C3)cc1)c1ccc(C#N)cc1 (stereo not given) | 108 | –
29 | CCOP(=O)(OCC)C(Nc1ccc(CNC(=O)CC23CC4CC(CC(C4)C2)C3)cc1)C(C)(C)C (stereo not given) | 1.9 | 62 (≈ 31.3 µg/mL)
30 | CCOP(=O)(OCC)C(Nc1ccc(NC(=O)C23CC4CC(CC(C4)C2)C3)cc1)C(C)(C)C (stereo not given) | 37 | –
31 | CCOP(=O)(OCC)C(Nc1ccc(CNC(=O)Cc2ccc3ccccc3c2)cc1)C(C)(C)C (stereo not given) | 3.4 | 78 (≈ 38.7 µg/mL)
32 | CCOP(=O)(OCC)C(Nc1ccc(CNC(=O)NC23CC4CC(CC(C4)C2)C3)cc1)C(C)(C)C (stereo not given) | 0.96 | 78 (≈ 39.4 µg/mL)
33 | CCOP(=O)(OCC)C(Nc1ccc(CNC(=O)C23CC4CC(CC(C4)C2)C3)cc1)c1ccc(C(=O)OC)cc1 (stereo not given) | 230 | –
34 | CCCC(Nc1ccc(CNC(=O)C23CC4CC(CC(C4)C2)C3)cc1)P(=O)(OCC)OCC (stereo not given) | 58 | –
35 | CC(C)OP(=O)(OC(C)C)C(Nc1ccc(CNC(=O)NC23CC4CC(CC(C4)C2)C3)cc1)C(C)(C)C (stereo not given) | 1.7 | –
36 | CCOP(=O)(OCC)C(Nc1ccc(CNC(=O)C23CC4CC(CC(C4)C2)C3)cc1)C1CC1 (stereo not given) | 21 | –
